In ChEMBL document CHEMBL1140405, “6-Acylamino-2-aminoquinolines as potent melanin-concentrating hormone 1 receptor antagonists. Identification, structure-activity relationship, and investigation of binding mode” (J Med Chem, 2005):
Converted amounts (≈) assume the structure as drawn. “And” between values parts separate entries of the source, which are not always exact repeats. Identical values can stand only once. Blank lines part the entries; values can stand above or below the compound they belong to.

Tests used:
[1] = Solubility was determined by addition of 10 mM DMSO solution of test compound to PBS (pH 7) until opalescence
[2] = target: Melanin-concentrating hormone receptor 2 (Homo sapiens, UniProt Q969V1); assay: Displacement of 30 pM [125I]-MCH from human MCH2R expressed in CHO-K1 in whole-cell binding assay
[3] = target: T1, 5-hydroxytryptamine receptor 2C (Homo sapiens, UniProt P28335); assay: Inhibitory concentration against human 5-hydroxytryptamine 2C receptor expressed in CHO-K1 cells using [3H]mesulergine; type: cell-based
T1 sequence (P28335 whole entry): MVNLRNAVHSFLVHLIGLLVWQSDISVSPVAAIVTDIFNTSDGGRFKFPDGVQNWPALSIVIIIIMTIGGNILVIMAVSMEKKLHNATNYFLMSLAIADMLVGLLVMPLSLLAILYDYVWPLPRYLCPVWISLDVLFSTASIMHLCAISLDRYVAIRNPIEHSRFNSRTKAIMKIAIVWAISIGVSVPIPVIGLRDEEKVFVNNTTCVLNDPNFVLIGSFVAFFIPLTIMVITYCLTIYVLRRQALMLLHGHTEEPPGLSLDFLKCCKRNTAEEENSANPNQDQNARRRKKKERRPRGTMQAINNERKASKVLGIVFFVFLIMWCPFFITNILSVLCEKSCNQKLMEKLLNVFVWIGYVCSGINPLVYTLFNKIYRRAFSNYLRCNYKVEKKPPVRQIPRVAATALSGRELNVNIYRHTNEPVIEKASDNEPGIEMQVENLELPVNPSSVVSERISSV
Method in brief: (§1)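 SPA competition binding on purchased membranes from CHO-K1 cells expressing h5-HT2c (4 μg/well), with YSi-WGA beads (0.4 mg/well) and [3H]mesulergine tracer, across various test-compound concentrations. Buffer is 50 mM Tris pH 7.7, 50 mM MgCl2 and 0.1% pargyline. Nonspecific binding uses 1 μM cold mesulergine. IC50 is taken by nonlinear regression.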

[4] = target: Melanin-concentrating hormone receptor 1 (Homo sapiens, UniProt Q99705); assay: Displacement of 150p M [125I]MCH from human MCH1R expressed in CHO-K1 cells at 10 uM; type: cell-based
[5] = target: T2, Muscarinic acetylcholine receptor M2 (Homo sapiens, UniProt P08172); assay: Inhibitory concentration against muscarinic acetylcholine receptor M2
T2 sequence (P08172 whole entry): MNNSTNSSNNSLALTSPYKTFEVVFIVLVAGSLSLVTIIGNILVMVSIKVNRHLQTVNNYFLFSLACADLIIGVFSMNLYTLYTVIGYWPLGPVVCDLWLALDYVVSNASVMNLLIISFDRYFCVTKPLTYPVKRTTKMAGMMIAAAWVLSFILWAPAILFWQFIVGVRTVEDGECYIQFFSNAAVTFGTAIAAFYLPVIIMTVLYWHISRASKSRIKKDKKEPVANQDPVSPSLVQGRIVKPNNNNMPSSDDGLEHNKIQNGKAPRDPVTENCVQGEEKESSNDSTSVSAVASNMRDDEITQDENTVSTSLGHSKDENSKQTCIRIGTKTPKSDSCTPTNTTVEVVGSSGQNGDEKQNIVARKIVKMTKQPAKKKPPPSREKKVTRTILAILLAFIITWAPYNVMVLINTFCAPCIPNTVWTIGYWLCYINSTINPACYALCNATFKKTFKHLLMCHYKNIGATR

[6] = target: 5-hydroxytryptamine receptor 2A (Homo sapiens, UniProt P28223); assay: Inhibitory concentration against 5-hydroxytryptamine 2A receptor
Histamine H1 receptor [7] = target: T3, Histamine H1 receptor (Homo sapiens, UniProt P35367); assay: Inhibitory concentration against Histamine H1 receptor
Histamine H2 receptor [8] = target: T4, Histamine H2 receptor (Homo sapiens, UniProt P25021); assay: Inhibitory concentration against Histamine H2 receptor
[9] = target: T5, Adrenergic receptor alpha-2 (Homo sapiens, UniProt P08913+P18825+P18089); assay: Inhibitory concentration against alpha-2 adrenergic receptor; type: protein assay
T5 sequence (P08913 whole entry): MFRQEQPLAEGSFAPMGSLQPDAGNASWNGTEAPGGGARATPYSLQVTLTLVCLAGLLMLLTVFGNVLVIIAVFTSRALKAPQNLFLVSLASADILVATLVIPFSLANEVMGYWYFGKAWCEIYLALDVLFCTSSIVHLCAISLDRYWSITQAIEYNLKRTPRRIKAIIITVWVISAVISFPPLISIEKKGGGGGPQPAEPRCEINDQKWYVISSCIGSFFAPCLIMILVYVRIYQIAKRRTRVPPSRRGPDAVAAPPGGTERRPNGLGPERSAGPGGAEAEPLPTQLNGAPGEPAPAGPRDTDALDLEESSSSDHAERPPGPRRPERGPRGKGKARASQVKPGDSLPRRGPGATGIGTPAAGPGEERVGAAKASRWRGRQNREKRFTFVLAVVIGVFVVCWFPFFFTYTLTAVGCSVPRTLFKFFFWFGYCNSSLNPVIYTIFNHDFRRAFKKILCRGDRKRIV
T5 sequence (P18825 whole entry): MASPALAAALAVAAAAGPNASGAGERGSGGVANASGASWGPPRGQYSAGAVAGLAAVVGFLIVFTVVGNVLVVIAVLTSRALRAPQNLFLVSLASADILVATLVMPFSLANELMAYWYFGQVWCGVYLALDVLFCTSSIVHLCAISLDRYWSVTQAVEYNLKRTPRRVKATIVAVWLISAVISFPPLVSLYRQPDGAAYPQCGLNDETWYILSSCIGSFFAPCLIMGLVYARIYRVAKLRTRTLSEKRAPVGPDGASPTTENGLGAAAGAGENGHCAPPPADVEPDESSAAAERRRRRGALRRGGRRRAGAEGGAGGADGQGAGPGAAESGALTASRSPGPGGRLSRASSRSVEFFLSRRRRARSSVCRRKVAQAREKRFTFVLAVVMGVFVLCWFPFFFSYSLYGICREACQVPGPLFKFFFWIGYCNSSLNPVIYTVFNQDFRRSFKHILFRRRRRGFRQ
T5 sequence (P18089 whole entry): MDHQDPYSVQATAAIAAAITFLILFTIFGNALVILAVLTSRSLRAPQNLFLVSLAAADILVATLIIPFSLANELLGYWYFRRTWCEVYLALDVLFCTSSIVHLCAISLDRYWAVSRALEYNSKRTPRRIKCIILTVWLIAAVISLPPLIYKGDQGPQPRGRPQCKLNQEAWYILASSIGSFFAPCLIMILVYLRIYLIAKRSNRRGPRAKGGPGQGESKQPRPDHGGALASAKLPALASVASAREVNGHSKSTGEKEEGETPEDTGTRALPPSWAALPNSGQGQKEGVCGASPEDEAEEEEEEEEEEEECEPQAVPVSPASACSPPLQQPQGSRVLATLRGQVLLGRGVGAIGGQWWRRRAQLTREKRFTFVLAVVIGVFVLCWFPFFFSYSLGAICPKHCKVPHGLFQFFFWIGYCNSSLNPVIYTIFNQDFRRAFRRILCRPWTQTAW

D(1A) dopamine receptor = D(1A) dopamine receptor (Homo sapiens, UniProt P21728); assay: Inhibitory concentration against dopamine receptor D1
[10] = target: 5-hydroxytryptamine receptor 1B (Homo sapiens, UniProt P28222); assay: Inhibitory concentration against 5-hydroxytryptamine 1B receptor
[11] = target: Sodium-dependent dopamine transporter (Homo sapiens, UniProt Q01959); assay: Inhibitory concentration against dopamine transporter
[12] = target: T1, 5-hydroxytryptamine receptor 2C; assay: Inhibitory concentration against 5-hydroxytryptamine 2C receptor expressed in CHO-K1 cells using [3H]mesulergine; type: cell-based; method in brief: as §1
D(3) dopamine receptor = D(3) dopamine receptor (Homo sapiens, UniProt P35462); assay: Inhibitory concentration against dopamine receptor D3
[13] = target: T6, Muscarinic acetylcholine receptor M1 (Homo sapiens, UniProt P11229); assay: Inhibitory concentration against muscarinic acetylcholine receptor M1
T6 sequence (P11229 whole entry): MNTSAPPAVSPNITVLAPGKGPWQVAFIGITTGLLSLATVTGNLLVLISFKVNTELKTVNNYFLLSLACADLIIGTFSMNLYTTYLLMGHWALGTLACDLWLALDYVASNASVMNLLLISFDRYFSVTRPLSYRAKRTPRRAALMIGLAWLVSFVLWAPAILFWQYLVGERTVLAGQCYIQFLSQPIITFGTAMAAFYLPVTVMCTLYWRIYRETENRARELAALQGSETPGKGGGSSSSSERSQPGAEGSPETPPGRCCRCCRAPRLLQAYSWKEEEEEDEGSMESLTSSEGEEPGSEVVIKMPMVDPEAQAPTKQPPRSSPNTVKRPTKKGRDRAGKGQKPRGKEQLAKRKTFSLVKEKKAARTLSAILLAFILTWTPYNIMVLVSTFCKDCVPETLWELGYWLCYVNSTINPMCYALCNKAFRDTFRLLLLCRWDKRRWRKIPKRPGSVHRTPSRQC

Histamine H2 receptor [14] = target: T4, Histamine H2 receptor; assay: Inhibitory concentration against histamine H2 receptor
Histamine H1 receptor [15] = target: T3, Histamine H1 receptor; assay: Inhibitory concentration against histamine H1 receptor

Sequence of Melanin-concentrating hormone receptor 2 (Q969V1 whole entry): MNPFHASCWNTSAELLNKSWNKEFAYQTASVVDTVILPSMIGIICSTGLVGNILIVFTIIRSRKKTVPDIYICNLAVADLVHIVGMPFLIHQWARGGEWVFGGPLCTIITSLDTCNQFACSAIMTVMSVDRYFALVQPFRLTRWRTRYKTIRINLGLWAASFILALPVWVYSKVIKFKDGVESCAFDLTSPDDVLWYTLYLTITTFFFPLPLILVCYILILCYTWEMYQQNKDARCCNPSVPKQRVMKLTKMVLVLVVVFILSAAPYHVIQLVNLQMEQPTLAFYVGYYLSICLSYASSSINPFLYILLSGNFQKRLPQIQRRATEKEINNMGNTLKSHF
Sequence of Melanin-concentrating hormone receptor 1 (Q99705 whole entry): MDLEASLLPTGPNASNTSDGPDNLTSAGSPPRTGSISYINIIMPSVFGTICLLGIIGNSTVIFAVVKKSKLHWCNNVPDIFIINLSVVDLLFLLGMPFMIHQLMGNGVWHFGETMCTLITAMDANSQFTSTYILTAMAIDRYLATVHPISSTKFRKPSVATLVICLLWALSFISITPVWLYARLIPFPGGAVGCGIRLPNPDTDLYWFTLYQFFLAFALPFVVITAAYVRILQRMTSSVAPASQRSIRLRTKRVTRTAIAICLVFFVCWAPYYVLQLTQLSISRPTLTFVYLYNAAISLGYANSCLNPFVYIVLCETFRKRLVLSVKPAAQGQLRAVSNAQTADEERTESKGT
T3 sequence (P35367 whole entry): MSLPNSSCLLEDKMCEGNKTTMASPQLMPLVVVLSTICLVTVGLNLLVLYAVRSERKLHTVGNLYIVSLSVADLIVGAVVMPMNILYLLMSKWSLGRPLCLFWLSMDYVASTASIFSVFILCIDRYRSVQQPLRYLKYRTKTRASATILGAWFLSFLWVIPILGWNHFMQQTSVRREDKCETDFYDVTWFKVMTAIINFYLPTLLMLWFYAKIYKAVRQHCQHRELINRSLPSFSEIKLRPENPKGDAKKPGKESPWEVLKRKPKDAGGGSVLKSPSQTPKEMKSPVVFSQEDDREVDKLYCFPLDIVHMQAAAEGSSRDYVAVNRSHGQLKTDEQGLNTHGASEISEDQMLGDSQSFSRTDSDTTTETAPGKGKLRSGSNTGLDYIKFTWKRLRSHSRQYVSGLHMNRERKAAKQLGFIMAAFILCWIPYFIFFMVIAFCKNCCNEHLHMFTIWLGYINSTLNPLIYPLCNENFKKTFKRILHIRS
Sequence of D(3) dopamine receptor (P35462 whole entry): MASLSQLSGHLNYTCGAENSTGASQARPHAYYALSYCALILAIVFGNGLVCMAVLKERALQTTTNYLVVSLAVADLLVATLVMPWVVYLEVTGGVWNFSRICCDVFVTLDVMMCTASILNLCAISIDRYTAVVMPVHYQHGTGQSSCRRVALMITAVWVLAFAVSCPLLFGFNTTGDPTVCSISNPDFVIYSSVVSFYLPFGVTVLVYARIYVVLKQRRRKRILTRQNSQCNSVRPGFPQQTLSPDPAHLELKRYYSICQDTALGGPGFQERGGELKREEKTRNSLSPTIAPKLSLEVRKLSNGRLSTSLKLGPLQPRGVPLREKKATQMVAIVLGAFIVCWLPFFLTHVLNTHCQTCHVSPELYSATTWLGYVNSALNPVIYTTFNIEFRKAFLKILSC
T4 sequence (P25021 whole entry): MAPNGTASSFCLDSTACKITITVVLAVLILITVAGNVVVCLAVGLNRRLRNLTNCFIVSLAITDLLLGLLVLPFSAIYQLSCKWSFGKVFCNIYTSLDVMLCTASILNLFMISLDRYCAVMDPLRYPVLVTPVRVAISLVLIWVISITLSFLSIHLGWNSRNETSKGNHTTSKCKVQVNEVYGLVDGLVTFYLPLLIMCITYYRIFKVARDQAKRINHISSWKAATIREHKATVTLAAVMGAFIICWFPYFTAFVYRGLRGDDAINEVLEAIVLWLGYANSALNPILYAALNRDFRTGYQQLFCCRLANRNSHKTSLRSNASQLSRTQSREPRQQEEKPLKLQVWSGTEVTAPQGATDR
Sequence of D(1A) dopamine receptor (P21728 whole entry): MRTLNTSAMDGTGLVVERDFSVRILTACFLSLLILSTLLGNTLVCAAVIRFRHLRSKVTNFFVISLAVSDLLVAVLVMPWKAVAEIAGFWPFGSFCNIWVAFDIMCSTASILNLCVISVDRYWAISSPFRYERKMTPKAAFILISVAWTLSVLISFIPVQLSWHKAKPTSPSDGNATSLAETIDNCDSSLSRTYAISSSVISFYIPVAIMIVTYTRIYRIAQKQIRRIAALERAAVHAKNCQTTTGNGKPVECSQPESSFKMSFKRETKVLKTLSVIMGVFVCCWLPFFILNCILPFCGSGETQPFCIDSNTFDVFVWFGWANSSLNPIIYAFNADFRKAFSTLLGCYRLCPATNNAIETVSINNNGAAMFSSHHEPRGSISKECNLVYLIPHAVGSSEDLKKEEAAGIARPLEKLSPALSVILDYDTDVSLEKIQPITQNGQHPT
Sequence of 5-hydroxytryptamine receptor 2A (P28223 whole entry): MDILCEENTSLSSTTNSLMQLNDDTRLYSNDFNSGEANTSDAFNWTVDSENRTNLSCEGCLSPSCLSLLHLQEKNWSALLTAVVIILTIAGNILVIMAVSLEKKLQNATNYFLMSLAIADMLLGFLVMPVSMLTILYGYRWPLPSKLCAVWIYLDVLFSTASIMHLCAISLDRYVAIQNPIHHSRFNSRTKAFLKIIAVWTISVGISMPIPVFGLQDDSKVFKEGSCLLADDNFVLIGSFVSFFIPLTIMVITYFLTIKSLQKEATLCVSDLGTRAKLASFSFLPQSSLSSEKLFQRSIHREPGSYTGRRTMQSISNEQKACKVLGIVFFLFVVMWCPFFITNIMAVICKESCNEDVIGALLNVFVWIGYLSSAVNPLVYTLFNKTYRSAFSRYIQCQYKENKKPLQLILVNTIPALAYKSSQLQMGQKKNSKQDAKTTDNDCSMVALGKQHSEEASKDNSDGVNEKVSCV
Sequence of 5-hydroxytryptamine receptor 1B (P28222 whole entry): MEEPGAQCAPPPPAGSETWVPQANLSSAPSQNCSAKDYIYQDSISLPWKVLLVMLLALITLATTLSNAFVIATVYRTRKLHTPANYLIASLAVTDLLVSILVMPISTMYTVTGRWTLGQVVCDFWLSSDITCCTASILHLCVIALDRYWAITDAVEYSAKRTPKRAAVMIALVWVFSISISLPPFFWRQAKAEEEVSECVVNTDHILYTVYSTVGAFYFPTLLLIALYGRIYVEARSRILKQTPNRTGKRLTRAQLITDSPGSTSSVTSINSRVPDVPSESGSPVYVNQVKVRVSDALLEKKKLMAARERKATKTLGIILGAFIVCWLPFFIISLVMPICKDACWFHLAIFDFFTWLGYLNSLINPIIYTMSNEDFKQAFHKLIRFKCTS
Sequence of Sodium-dependent dopamine transporter (Q01959 whole entry): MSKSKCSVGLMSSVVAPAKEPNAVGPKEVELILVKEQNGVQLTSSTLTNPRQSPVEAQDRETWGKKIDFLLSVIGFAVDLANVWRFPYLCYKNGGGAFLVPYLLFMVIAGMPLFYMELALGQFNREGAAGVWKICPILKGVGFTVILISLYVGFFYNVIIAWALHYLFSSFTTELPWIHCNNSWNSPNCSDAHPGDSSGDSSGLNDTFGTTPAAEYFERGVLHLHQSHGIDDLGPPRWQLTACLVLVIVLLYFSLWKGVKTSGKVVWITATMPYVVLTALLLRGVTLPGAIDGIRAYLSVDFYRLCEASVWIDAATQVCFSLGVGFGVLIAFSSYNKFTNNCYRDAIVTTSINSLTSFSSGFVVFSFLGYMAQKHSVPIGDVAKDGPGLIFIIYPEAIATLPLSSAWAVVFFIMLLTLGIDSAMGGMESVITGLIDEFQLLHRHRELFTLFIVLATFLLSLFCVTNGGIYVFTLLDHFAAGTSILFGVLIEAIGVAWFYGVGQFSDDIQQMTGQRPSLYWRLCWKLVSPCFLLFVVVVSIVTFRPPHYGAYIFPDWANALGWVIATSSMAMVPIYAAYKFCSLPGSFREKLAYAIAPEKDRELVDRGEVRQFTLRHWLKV

solubility kinetic ([1]; PBS): 150 µM (≈ 70.9 µg/mL)
IC50 [2]: 6.8 µM
SMILES: Cc1cc(N2CC3CC2CN3)nc2ccc(NC(=O)COc3ccc(OC(F)(F)F)cc3)cc12 (stereo unspecified)

IC50 [2]: 8.4 µM
IC50 [3]: 5.7 µM
SMILES: Cc1cc(NCCN(C)C)nc2ccc(NC(=O)/C=C/c3ccc(OC(F)(F)F)cc3)cc12

IC50 [2]: 7.1 µM
IC50 [3]: 4 µM
SMILES: Cc1cc(NCCCN(C)C)nc2ccc(NC(=O)COc3ccc(OC(F)(F)F)cc3)cc12

IC50 [5]: 480 nM
IC50 [6]: 1900 nM
IC50 (Histamine H1 receptor [7]): > 10 µM
IC50 (Histamine H2 receptor [8]): 860 nM
IC50 [9]: 1300 nM
IC50 (D(1A) dopamine receptor): 0.9 µM
IC50 [10]: 800 nM
IC50 [11]: 10 µM
IC50 [12]: 900 nM
IC50 (D(3) dopamine receptor): 2300 nM
IC50 [13]: 1300 nM
SMILES: Cc1cc(N(C)CCN(C)C)nc2ccc(NC(=O)/C=C/c3ccc(OC(F)(F)F)cc3)cc12

IC50 [2]: > 10 µM
IC50 [3]: 4.7 µM
SMILES: CCN1CCCC1CNc1cc(C)c2cc(NC(=O)COc3ccc(OC(F)(F)F)cc3)ccc2n1 (stereo unspecified)

solubility kinetic ([1]; PBS): 120 µM (≈ 56.9 µg/mL)
SMILES: Cc1cc(N2CCN(C)CC2)nc2ccc(NC(=O)COc3ccc(OC(F)(F)F)cc3)cc12

Continued, compound first:

SMILES: CCN1CCN(c2cc(C)c3cc(NC(=O)c4ccc(OC)cc4)ccc3n2)CC1
inhibition [4]: 40%

SMILES: CC(=O)OCCN(C)c1cc(C)c2cc(NC(=O)COc3ccc(Cl)cc3Cl)ccc2n1
IC50 [2]: > 10 µM

SMILES: Cc1cc(N2CCNCC2)nc2ccc(NC(=O)COc3ccc(Cl)cc3Cl)cc12
solubility kinetic ([1]; buffer): 25 µM (≈ 11.1 µg/mL)
IC50 [2]: 3.7 µM
IC50 [3]: 2 µM

SMILES: Cc1cc(N(C)CCO)nc2ccc(NC(=O)/C=C/c3ccc(OC(F)(F)F)cc3)cc12
IC50 [2]: 6.4 µM
IC50 [3]: > 10 µM

SMILES: Cc1cc(OCCN(C)C)nc2ccc(NC(=O)COc3ccc(Cl)cc3Cl)cc12
IC50 [5]: 4500 nM
IC50 [6]: 610 nM
IC50 [9]: 250 nM
IC50 (D(1A) dopamine receptor): 7.5 µM
IC50 [10]: 200 nM
IC50 (Histamine H2 receptor [14]): 870 nM
IC50 [2]: 8.7 µM
IC50 [11]: > 10 µM
IC50 [3]: 2.6 µM and 2.5 µM
IC50 (D(3) dopamine receptor): 1.3 nM
IC50 (Histamine H1 receptor [15]): 3.5 µM
IC50 [13]: 1700 nM

SMILES: CCN1CCN(c2cc(C)c3cc(NC(=O)c4cc(=O)c5ccccc5o4)ccc3n2)CC1
inhibition [4]: 71%

SMILES: CCN1CCN(c2cc(C)c3cc(NC(=O)/C=C/c4ccccc4OC(C)C)ccc3n2)CC1
inhibition [4]: 41%
